From ChEMBL document CHEMBL1123337, “Synthesis and antiinflammatory/analgesic activities of 11H-dibenzo[b, e,][1,4]dioxepinacetic acids” (J Med Chem, 1986) come the findings set out here.

One may read the inhibition in vivo as the change of the read-out against control, counted positive when it falls. The term ED50 denotes the midpoint of the dose-response relation. High values mean weaker potency, low ones greater potency.

Type in all cases: functional
Test [1] relates to Rattus norvegicus. Nature of the test: Antiinflammatory activity was evaluated by the inhibition of rat carrageenan foot edema (CFE) assay at the dose of 1 mg/kg. In outline:
(§1)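 Rats, six per dose. Oral dosing 1 h before carrageenan injection, as a suspension in 0.25% (w/v) agar in water, 3.0 mL per animal. Hindpaw volume read by mercury displacement just after injection and 3 h later. Percent inhibition of mean swelling relative to vehicle controls; unpaired Student's t test.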
(In general: In the carrageenan paw model, swelling and tenderness develop within hours.)

For test [2], the system named is Rattus norvegicus. The test can be described thus: Antiinflammatory activity was evaluated by the inhibition of rat carrageenan foot edema (CFE) assay at the dose of 10 mg/kg. In outline: as §1
For test [3], the system named is Rattus norvegicus. Nature of the test: Antiinflammatory activity was evaluated by the inhibition of rat carrageenan foot edema (CFE) assay at the dose of 3 mg/kg. The method, boiled down:
as §1

For test [4], the system named is Mus musculus. The test can be described thus: Analgesic activity determined by its ability to inhibit phenylbenzoquinone (PBQ, ip) induced abdominal writhing at dose of 30 mg/kg. The note with it: Abdomen. In outline: (§2)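 Male CD mice, 18–22 g, groups of 10, fasted overnight. Dosed orally in 1% methylcellulose 60 min before ip phenylbenzoquinone (2 mg/kg, 0.02% aqueous). Writhes (abdominal contractions, lordosis, hindlimb extension) counted over 10 min, starting 5 min after PBQ. Group means and standard errors taken; percent inhibition calculated against vehicle controls.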

In test [5] the test system is Mus musculus. Nature of the test: Analgesic activity determined by its ability to inhibit phenylbenzoquinone (PBQ, ip) induced abdominal writhing at dose of 10 mg/kg. The note with it: Abdomen. In outline: as §2
In general terms: An intraperitoneal irritant provokes the stretching counted in writhing tests.

Test [6] concerns Rattus norvegicus. The test can be described thus: Gastric haemorrhage at the dose of 10 mg/kg expressed as the number of rats with lesions per 6 number of rats (lesions per animal=4.2). In outline:
(§3)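 Male Sprague-Dawley rats, 120–200 g, six per group, weight-sorted and fasted overnight. Given orally as a suspension in 0.5% methocal. Killed by CO2 4 h later. Stomachs everted and washed, and mucosal lesions counted visually under 3× magnification. Scored as rats with lesions per total, with lesions per animal.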

For test [7], the system named is Rattus norvegicus. Nature of the test: Gastric haemorrhage at the dose of 30 mg/kg expressed as the number of rats with lesions per 6 number of rats. The method, boiled down: as §3
Test [8] deals with Mus musculus. The test can be described thus: Analgesic activity determined by its ability to inhibit phenylbenzoquinone (PBQ, ip) induced abdominal writhing at dose of 3 mg/kg. The note with it: Abdomen. The method, boiled down:
as §2

Test [9] relates to Rattus norvegicus. The test can be described thus: Compound was evaluated for the effective dose required for the inhibition of rat carrageenan foot edema (CFE) assay.
Test [10] has as its system Rattus norvegicus. Nature of the test: Gastric haemorrhage at the dose of 10 mg/kg expressed as the number of rats with lesions per 6 number of rats. The method, boiled down: as §3
The subject of test [11] is Rattus norvegicus. Nature of the test: Gastric haemorrhage at the dose of 30 mg/kg expressed as the number of rats with lesions per 6 number of rats (lesions per animal=1.7). The method, boiled down:
as §3

On to `CC(=O)NCCOC(=O)C(C)c1ccc2c(c1)Oc1ccccc1CO2` (stereo not drawn), for which the inhibition in vivo at 1 mg/kg in test [1] amounted to 7%. The inhibition in vivo at 10 mg/kg in test [2] turned out to be 28%. Also, the inhibition in vivo at 3 mg/kg in test [3] was 15%.
Consider `CC(C(=O)O)c1ccc2c(c1)OCc1ccccc1O2` (stereo not drawn), for which the inhibition in vivo at 30 mg/kg in [4] was found to be 70%. In addition, the inhibition in vivo at 1 mg/kg in test [1] came to 43%. Besides, the inhibition in vivo at 10 mg/kg in test [2] came out at 43%. Also, the inhibition in vivo at 3 mg/kg in test [3] was 45%.
As for `O=C(O)Cc1ccc2c(c1)Oc1ccc(Cl)cc1CO2`, the inhibition in vivo at 30 mg/kg in test [4] is 82%. Besides, the inhibition in vivo at 1 mg/kg in test [1] amounted to 21%. In test [2], the inhibition in vivo at 10 mg/kg came out at 28%. Further, the inhibition in vivo at 3 mg/kg in test [3] was 23%.
In the case of `CC(C(=O)O)c1ccc2c(c1)Oc1ccccc1CO2` (stereo not drawn), the inhibition in vivo at 30 mg/kg in [4] was 91%. Moreover, the inhibition in vivo at 10 mg/kg in test [5] amounted to 70%; in test [2] it was 42%. The inhibition in vivo at 1 mg/kg in [1] is 21%. Moreover, the inhibition in vivo at 3 mg/kg in test [3] was determined as 27%; in test [8] it was 38%. Further, the “No. of rats with lesions” value in test [6] was determined as 5; in test [7], 6.
As for `O=C(O)Cc1ccc2c(c1)Oc1cc(Cl)ccc1CO2`, in test [4], the inhibition in vivo at 30 mg/kg came out at 26%. The inhibition in vivo at 1 mg/kg in [1] is 11%. The inhibition in vivo at 10 mg/kg in test [2] stood at 5%. The inhibition in vivo at 3 mg/kg in test [3] was 19%.
As for `O=C(O)Cc1ccc2c(c1)OCc1ccccc1O2`, the inhibition in vivo at 1 mg/kg in [1] is 28%. Further, in [2], the inhibition in vivo at 10 mg/kg amounted to 49%. The inhibition in vivo at 3 mg/kg in test [3] was 53%.
In the case of `CC(CO)c1ccc2c(c1)Oc1ccccc1CO2` (stereo not drawn), the inhibition in vivo at 1 mg/kg in [1] was determined as 9%. The inhibition in vivo at 10 mg/kg in test [2] amounted to 45%. Moreover, the inhibition in vivo at 3 mg/kg in test [3] turned out to be 19%.
On to `Cc1cc(CC(=O)O)n(C)c1C(=O)c1ccc(Cl)cc1` [ZOMEPIRAC], for which, in [4], the inhibition in vivo at 30 mg/kg came to 91%. Moreover, the inhibition in vivo at 1 mg/kg in test [1] turned out to be 61%. Also, the inhibition in vivo at 3 mg/kg in test [3] came out at 82%.
In test [9], `O=C(O)Cc1ccc2c(c1)OCc1ccccc1C2=O` [OXEPINAC] gave a 50% effective dose (ED50) of 3.7 mg/kg.
Regarding `O=C(O)Cc1ccc2c(c1)Oc1ccccc1OC2`, the inhibition in vivo at 10 mg/kg in test [2] is 5%. Further, in test [3], the inhibition in vivo at 3 mg/kg was 6%.
Regarding `CC(=O)Nc1ccc2c(c1)COc1ccc(CC(=O)O)cc1O2`, the inhibition in vivo at 30 mg/kg in test [4] was -55%. Further, the inhibition in vivo at 1 mg/kg in test [1] amounted to 35%. In test [2], the inhibition in vivo at 10 mg/kg was 23%. In addition, the inhibition in vivo at 3 mg/kg in test [3] came out at 16%.
Take `CCC(=O)OC(C)OC(=O)C(C)c1ccc2c(c1)Oc1ccccc1CO2` (stereo not drawn): in [1], the inhibition in vivo at 1 mg/kg was 6%. For the same compound, the inhibition in vivo at 10 mg/kg in test [2] was 12%. Besides, in [3], the inhibition in vivo at 3 mg/kg is 15%.
As for `COc1ccc2c(c1)c(CC(=O)O)c(C)n2C(=O)c1ccc(Cl)cc1` [INDOMETHACIN], in test [1], the inhibition in vivo at 1 mg/kg was 33%. The inhibition in vivo at 10 mg/kg in [2] was determined as 67%. In [3], the inhibition in vivo at 3 mg/kg worked out at 56%.
Take `COC(=O)C(C)c1ccc2c(c1)Oc1ccccc1CO2` (stereo not drawn): in test [1], the inhibition in vivo at 1 mg/kg amounted to 23%. Also, the inhibition in vivo at 10 mg/kg in test [2] stood at 56%. Besides, the inhibition in vivo at 3 mg/kg in test [3] amounted to 32%. Also, the entries for the “No. of rats with lesions” value in test [10] and in [11] were 0 and 5, respectively.
On to `O=C(O)Cc1ccc2c(c1)COc1ccccc1O2`, for which the inhibition in vivo at 30 mg/kg in test [4] turned out to be 37%. Moreover, the inhibition in vivo at 1 mg/kg in test [1] stood at 12%. Moreover, the inhibition in vivo at 10 mg/kg in test [2] was 16%. Also, in [3], the inhibition in vivo at 3 mg/kg stood at 9%.
On the same counts, the results for `O=C(O)Cc1ccc2c(c1)Oc1ccccc1CO2` are 26%, 24%, 40% and 10%.
